Wee1 degr inh = inhibitors of human Wee1 degradation | P30291 | HeLa Luc-Wee1K328M stability, luciferase luminescence; 100% = proteasome inhibitor MG132 effect | reporter increase, % at 5 µM | 220,000 tested, 1.2% active;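 active means activation above the mean of all tested compounds plus 3 SD, set per screening run, cut at about 8.8% in these data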;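 further: cells exposed to compound for 20 h before luminescence read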
Target sequence (P30291 whole entry K328M): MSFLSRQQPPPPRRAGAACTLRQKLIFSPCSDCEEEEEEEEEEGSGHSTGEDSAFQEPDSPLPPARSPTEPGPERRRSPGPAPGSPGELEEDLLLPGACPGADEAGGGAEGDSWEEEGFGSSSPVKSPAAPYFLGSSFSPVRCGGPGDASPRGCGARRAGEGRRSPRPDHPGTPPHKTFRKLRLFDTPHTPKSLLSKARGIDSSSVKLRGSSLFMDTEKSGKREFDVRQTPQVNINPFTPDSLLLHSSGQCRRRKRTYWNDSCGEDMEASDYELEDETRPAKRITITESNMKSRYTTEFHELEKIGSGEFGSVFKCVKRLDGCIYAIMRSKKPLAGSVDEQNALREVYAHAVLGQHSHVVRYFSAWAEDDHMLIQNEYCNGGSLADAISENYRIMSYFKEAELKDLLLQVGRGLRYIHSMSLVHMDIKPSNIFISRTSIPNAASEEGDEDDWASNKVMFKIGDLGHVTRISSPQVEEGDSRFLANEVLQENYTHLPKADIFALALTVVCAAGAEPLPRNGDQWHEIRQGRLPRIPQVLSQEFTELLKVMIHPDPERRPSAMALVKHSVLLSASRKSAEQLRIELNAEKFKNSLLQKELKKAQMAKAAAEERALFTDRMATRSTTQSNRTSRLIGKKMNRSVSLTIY
RBBP9 inhibitor = inhibitors of human serine hydrolase RBBP9; recombinant RBBP9, FP-Rh probe fluorescence polarization; AID 1515; O75884; inhibition, % at 7.94 µM; 220,000 tested, 0.2% active;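 active means inhibition above the campaign mean of all tested compounds plus 3 SD, cut at about 14% in these data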
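Test system: recombinant human RBBP9. Quantity: 2.5 µM RBBP9 dispensing solution, before mixing. Detection: FP readout at 525/598 nm. Reagent: Serine-hydrolase probe FP-Rh, 375 nM pre-mixing. Measure: % inhibition. Control set: DMSO-treated enzyme wells and wells lacking RBBP9. Buffer or medium: Tris-NaCl-Pluronic buffer, pH 8.0. Times: preincubation 30 min plus labeling 45 min at 25 °C.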
PKD1 inh = inhibitors of human PKD1 kinase | PKD1 kinase fluorescence polarization assay | inhibition, % (concentration not given with the values) | 200,000 tested, 0.056% active | AID 797; in the data active means inhibition above about 50%
p97 inhibitor = blocks human p97 ATPase activity | 220,000 tested, 0.42% active | recombinant p97 ATPase, Kinase-Glo ATP luminescence, 3 h | AID 1481 | inhibition, % at 8 µM; in the data active means inhibition above about 15%
Redox H2O2 prof = compounds producing H2O2 with reducing agent – biochemical, NIH compound library profiling, artefact control for MLSCN library redox annotation, primary screen. 200,000 tested, 0.03% active. activation, % at 10 µM. DTT-dependent redox cycling H2O2, phenol red/HRP absorbance; 100% = 100 µM peroxide control, 0% = buffer. AID 878;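 active means activation of at least 50% relative to the plate's high and low controls in the primary single-dose screen; inactive means activation below 50%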;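 further: compound incubated with DTT at 0.8 mM final as the reducing agent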
Arbovirus anti = blocks arbovirus infection. inhibition, % at 10 µM. 200,000 tested, 0.37% active. arbovirus infection cell-based antiviral screen; in the data active means inhibition above about 30%
Wee1 degr conf = human Wee1 degradation inhibition, confirmation. shares compounds with Wee1 degr inh. HeLa Luc-Wee1K328M degradation, luminescence; vehicle 0%, proteasome-blocked wells 100%. activation, % at 5 µM. 1,100 tested, 4% active. AID 1410; in the data active means activation above about 8.9%
Hits are given with their value; 0 = inactive; - = no result given. Hits are enriched below; roughly 2.2% of the tested compounds scored in any of these assays.

SMILES	Wee1 degr inh	RBBP9 inhibitor	PKD1 inh	p97 inhibitor	Redox H2O2 prof	Arbovirus anti	Wee1 degr conf
Cc1ccnc(N/N=C/c2ccccc2)n1	17	0	0	0	0	0	0
Oc1ccc(/C=N\Nc2cc(N3CCOCC3)nc(N3CCOCC3)n2)c(O)c1	0	0	0	0	0	0	-
C/C=C/c1cc(CN2CCN(c3ccc(OC)cc3)CC2)c(O)c(OC)c1	0	0	0	0	0	0	-
CCOC(=O)c1c(CSc2ccccc2)n(C)c2cc(Br)c(OCC(O)CNC(CO)(CO)CO)cc12 (stereo unspecified)	11	0	0	0	0	0	0
Cc1cccc(NC(=O)NC(C)CCc2ccccc2)c1 (stereo unspecified)	0	0	0	0	0	0	-
CSc1c(C#N)sc(=S)n1-c1ccc(C)cc1	0	0	0	0	0	0	-
CCc1cccc2c(C(=S)N3CCCC3)c[nH]c12	14.3	0	0	0	0	0	0
CCc1ccc(/C=C/C(=O)C2C(=O)c3ccccc3C2=O)cc1	0	0	0	0	0	0	-
COc1ccc(/C=C(/C#N)C(=O)NC2CCCCC2)cc1Br	0	0	0	0	0	0	-
Cc1cc(C)c(NC(=S)N(CCCN2CCOCC2)Cc2cccnc2)c(C)c1	0	0	0	0	0	0	-
O=C(OCC1OC(n2cnc3c(N(C(=O)c4ccccc4)C(=O)c4ccccc4)ncnc32)C(O)C1F)c1ccccc1 (stereo unspecified)	11.0	0	0	0	0	0	0
COc1cccc(-c2nc(-c3ccccn3)no2)c1OC	0	0	0	0	0	0	-
CCN(CC)S(=O)(=O)c1ccc(C(=O)NCCc2ccccn2)cc1	12	0	0	0	0	0	9.3
Cc1cc(C)c2c(N=NN(C)C)[nH]nc2n1	13	0	0	0	0	0	0
CCNC(=S)N1CCN(CC(=O)Nc2ccc(OC)cc2)CC1	12	0	0	0	0	0	0
COc1cc(N/N=C(\C)c2ccc(N)cc2)nc(-c2ccccc2)n1	12.1	0	0	0	0	0	0
Cc1cc(/C=C(\C#N)C(=O)NC2CCCCCC2)c(C)n1C	28.2	0	0	0	0	0	0
Cc1ccccc1-c1nnnn1C1CCS(=O)(=O)C1 (stereo unspecified)	0	0	0	0	0	0	-
CC1(C)Cc2c(C#N)c(N3CCN(C(=O)c4ccccc4)CC3)nc(-c3ccco3)c2CS1	15.3	0	0	0	0	0	0
O=C(NCCSc1ccccc1)c1ccc(CN2CCOCC2)cc1	15.4	0	-	0	-	-	0
CCOc1c(Nc2ccccc2O)c(=O)c1=O	0	0	-	0	-	-	-
COc1cc(C(=O)NCCN2C(=O)S/C(=C\c3ccc(F)cc3)C2=O)ccc1OCC(=O)N1CCOCC1	0	0	-	0	-	-	-
COc1ccc(NC(=S)Nc2cc(C(F)(F)F)ccc2F)cc1	0	0	0	0	0	0	-
CC#C[C@]1(O)CC[C@H]2[C@@H]3CCC4=CC(=O)CCC4=C3[C@@H](c3ccc(N(C)C)cc3)C[C@@]21C	0	0	0	0	0	0	-
Cc1nc(NC(=O)CSc2nnc(-c3ccc4c(c3)OCO4)o2)c(Cl)cc1Cl	11.2	0	0	0	0	0	0
SMILES	Wee1 degr inh	RBBP9 inhibitor	PKD1 inh	p97 inhibitor	Redox H2O2 prof	Arbovirus anti	Wee1 degr conf
CCCCOc1ccc(-c2[nH]ncc2C=O)cc1	14.8	0	0	0	0	0	0
COc1cc(/C=C/C(=O)N(C)c2ccccc2C(=O)O)cc(OC)c1OC	0	0	0	0	0	0	-
O=C(c1ccc(NC(=O)C2(c3ccccc3)CCCC2)cc1)N1CCOCC1	27.0	0	-	0	-	-	0
Cc1ccc(/C=C/C(=O)NCCCc2ccccc2)cc1	19	0	0	0	0	0	0
CC1=NN(c2ccc(C(=O)O)c(N)c2)C(=O)C1	0	0	0	0	0	0	-
Cc1cccc(C)c1NC(=O)NCCCN1CCN(c2ccccc2)CC1	11.5	0	0	0	0	0	0
CCCCCN(C(=O)NC(=O)Nc1ccccc1C)S(=O)(=O)c1ccccc1	0	0	0	0	0	0	-
O=C(c1ccccc1Cl)N1CCSCC1	20.1	0	-	0	-	-	0
CSc1ncccc1C(=O)OCC(=O)c1cccs1	0	0	0	0	0	0	-
CN1CCN(C(=O)CN(c2ccccc2)S(=O)(=O)N(C)C)CC1	10.9	0	0	0	0	0	0
COC(=O)c1sc(NC(=O)/C=C/c2ccc(C)o2)nc1C	0	0	0	0	0	0	-

Screens: PubChem BioAssay, several laboratories
